Hits are enriched below; roughly 0.85% of the tested compounds scored in any of these assays.
OXTR agonist: human OXTR agonists, primary screen, fluorescence, CHO-OTR cells, Fluo-8 calcium. Oxytocin receptor (Homo sapiens), P30559. Fluo-8 calcium fluorescence; normalized: DMSO 0%, oxytocin 100%. activation, % at 3 µM. 320,000 compounds, 0.32% hits. AID 2435, 2010;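 active means activation above the mean of all tested compounds plus 3 SD, cutoff set per screening run, cut at about 20% in these data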;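 further: peak over basal fluorescence ratio from a 100 s FLIPR kinetic read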
Target sequence (P30559 whole entry, looked up): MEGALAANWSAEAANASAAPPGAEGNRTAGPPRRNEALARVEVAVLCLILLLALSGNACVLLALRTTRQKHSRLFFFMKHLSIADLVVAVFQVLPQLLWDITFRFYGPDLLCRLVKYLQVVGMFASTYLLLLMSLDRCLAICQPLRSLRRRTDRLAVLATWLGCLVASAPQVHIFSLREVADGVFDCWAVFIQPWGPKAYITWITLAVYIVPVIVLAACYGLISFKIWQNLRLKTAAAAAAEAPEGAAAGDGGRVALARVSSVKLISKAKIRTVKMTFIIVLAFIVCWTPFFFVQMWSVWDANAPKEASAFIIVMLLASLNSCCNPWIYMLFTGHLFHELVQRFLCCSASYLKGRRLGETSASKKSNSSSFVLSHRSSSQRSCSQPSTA
TRPML3 ag: human TRPML3 channel agonists, primary screen, cell-based, HEK293 TRPML3-YFP, Fluo-8 calcium fluorescence, 3 µM. activation, % at 3 µM. 220,000 compounds, 0.29% hits. Mucolipin-3 (Homo sapiens), Q8TDD5. AID 1448, 2008. 100% = the carbachol control signal;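 active means activation above its plate's cutoff, the mean activation of the plate's test wells plus 3 SD, cut at about 12% in these data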;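 further: 0% = DMSO only wells and 100% = carbachol wells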
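Material: TRPML3-YFP stable HEK293 cells | Dosing: One concentration, 3 µM nominal, 0.3% DMSO | Timing: 125 s total fluorescence read per well | Technique: Fluo-8 calcium dye fluorescence, ex 470-495, em 515-575 nm | Measure: Percent activation from peak-to-basal fluorescence ratio, scaled between DMSO and carbachol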
OXTR potentiator: human OXTR potentiators, primary screen, fluorescence, CHO-OTR cells, Fluo-8 calcium; Fluo-8 calcium fluorescence, potentiator mode; 0% = oxytocin EC15, 100% = EC100; Oxytocin receptor (Homo sapiens), P30559; activation, % at 3 µM; 320,000 compounds, 0.061% hits;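 active means activation above that plate's cutoff, the mean activation of tested compounds plus 3 SD, cut at about 6.6% in these data, passing the limit was not always enough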;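 further: 100% uses oxytocin at 75 nM as the full agonist control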
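Material: CHO-OTR cells, human receptor; compound dosing: single dose, 3.0 µM nominal final compound concentration; schedule: 6 min compound pre-incubation at room temperature, 100 s kinetic read; measured by: kinetic Fluo-8 calcium fluorescence; read-out basis: % activation vs EC15 and EC100 oxytocin; controls: EC15 oxytocin alone as 0%, 75 nM oxytocin as 100%; replicates: singlicate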
V1aR counter: agonists of human V1a receptor, primary screen, counter-screen for OXTR agonist project, fluorescence, CHO-V1R cells | Vasopressin V1a receptor (Homo sapiens), P37288 | Fluo-8 calcium fluorescence, agonist mode; 0% DMSO, 100% 3 nM vasopressin | activation, % at 3 µM | 320,000 compounds, 0.25% hits | AID 2797, 2010;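 active means activation above the mean activation of all tested compounds plus 3 SD, per screening run, cut at about 20% in these data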;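 further: signal is peak over basal fluorescence ratio across a 100 second FLIPR read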
CRFR2-BP ag: agonists of CRF-BP/CRF-R2 complex, primary screen, cell-based, HEK293, calcium dye fluorescence, uHTS. CRF-binding protein / CRF receptor 2 complex (human). calcium dye fluorescence (FLIPR); percent of saturating CRF peptide response. activation, % at 13.2 µM. 350,000 compounds, 0.46% hits;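 active means activation of at least 50%, plus an integration ratio under a set limit after plate pattern correction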;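 further: plate controls were neutral control wells without compound for no effect and CRF at EC100 for full effect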
zfTRPN1 agonist: zebrafish TRPN1 channel agonists, primary screen, cell-based, HEK293, calcium fluorescence; HEK293 zebrafish TRPN1-YFP, Fluo-8 calcium fluorescence; 100% = response to 87 µM carbachol; activation, % at 3 µM; 220,000 compounds, 0.18% hits; AID 1424, 2008;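 active means activation above its plate's cutoff, the mean activation of test wells on that plate plus 3 SD, cut at about 19% in these data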;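 further: 0% = DMSO alone and 100% = 87 µM carbachol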
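Material: zebrafish TRPN1-YFP in HEK293 cells; Doses: single test compound dose, 3 µM nominal, 0.3% DMSO; Timing: dye loading 1 h at 37 °C, then 30 min room temperature; Technique: intracellular calcium fluorescence with Fluo-8; Benchmarks: high carbachol 87 µM, low DMSO alone.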
OXTR pot confirm: human OXTR potentiators, confirmation, fluorescence, CHO-OTR cells, triplicate. AID 434985, 2010. 180 tested, under 10 active. activation, % at 3 µM. Fluo-8 calcium fluorescence, potentiation; scaled from low-dose to maximal oxytocin. shares compounds with OXTR potentiator;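 active means mean percent activation over triplicates above a cutoff set from solvent-only control plates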;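 further: compounds tested in the presence of an EC15 dose of oxytocin; 0% = EC15 oxytocin with DMSO and 100% = EC100 oxytocin with DMSO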
V1aR agonist cf: V1a receptor agonists, calcium signal, confirmation, Fluo-8 calcium fluorescence, CHO-V1R cells | shares compounds with V1aR counter | agonist | activation, % at 3 µM | 180 compounds, 20% hits;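 active means average activation exceeds primary screen hit cutoff, cut at about 21% in these data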;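 further: peak over basal fluorescence ratio during a 100 s FLIPR read; 0% = DMSO only wells and 100% = 3 nM vasopressin wells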
OXTR counter: human OXTR agonists, counter-screen for V1R agonist project, fluorescence, CHO-OTR cells, triplicate. shares compounds with V1aR counter. Fluo-8 calcium fluorescence. activation, % at 3 µM. 180 compounds, 10% hits;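 active means mean activation over three repeats above the cutoff from the earlier oxytocin receptor agonist screen, cut at about 20% in these data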;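 further: peak over minimum fluorescence ratio within a 100 second FLIPR read; 0% = DMSO only wells and 100% = oxytocin high control wells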
* hit, by the source's call; · = not tested or not shown.

SMILES | OXTR agonist | TRPML3 ag | OXTR potentiator | V1aR counter | CRFR2-BP ag | zfTRPN1 agonist | OXTR pot confirm | others
CC(=O)N1CCN(c2ccccc2NC(=O)COc2ccccc2C)CC1 | 0 | 0 | -8 | 0 | 1 | 2 | ·
CCN1CCCC1CNC(=O)C(=O)Nc1cccc(OC)c1 (configuration not stated) | 2 | 0 | 13* | 1 | -1 | 1 | -4
CC(C)Cc1ccc(C(C)CC2=CCC(CN(C)C)C2=O)cc1 (configuration not stated) | · | · | · | · | 4 | · | ·
CN1CCCN(S(=O)(=O)c2ccc3ccccc3c2)CC1 | -1 | · | -4 | -1 | 0 | · | ·
CC(Oc1cc2oc(=O)cc(-c3ccccc3)c2cc1Cl)C(=O)NCC1CCC(C(=O)O)CC1 (configuration not stated) | 0 | · | -1 | 1 | 2 | · | ·
CCOc1ccc(-c2c(C(=O)N/N=C/c3ccc(O)cc3)nnn2-c2nonc2N)cc1 | 0 | 1 | 9.6* | 0 | 1 | 1 | 2
O=C(c1ccccc1)N1CCN(S(=O)(=O)N2CCOCC2)CC1 | 2 | 1 | 14* | 1 | 4 | 1 | -2
CN(CC(=O)NCc1ccncc1)S(=O)(=O)c1ccc(F)cc1 | 0 | 1 | 12* | 1 | 7 | 0 | -4
Cc1cccc(NC(=S)NNC(=O)c2ccco2)c1 | 1 | 1 | -3 | 23* | -1 | 1 | · | V1aR agonist cf=0;OXTR counter=0
O=C(NC(c1ccccc1)c1ccccc1)C1CCCC1 | -2 | 0 | 12* | -1 | 0 | 0 | 0
O=C(O)c1ccccc1NC(=O)C1CCCO1 (configuration not stated) | 1 | 0 | 12* | 0 | -2 | 0 | 1
CCn1c(=O)c(C(=O)Nc2ccccn2)c(O)c2ccccc21 | 0 | 1 | 12* | 3 | 1 | 2 | -3
COc1ccc(CCN(C)C(=O)CNC(=O)Cc2cccc3ccccc23)cc1OC | -2 | · | -8 | -1 | 1 | · | ·
COc1cc(Nc2cc(C)nc3ncnn23)cc(OC)c1 | -2 | 0 | 6.4* | -1 | 1 | 1 | -3
COC(=O)CSc1[nH]c2ccc(F)cc2c1[N+](=O)[O-] | 0 | 1 | 9.0* | 0 | 0 | 3 | -1
Cc1ccc(SCC(=O)O/N=C(\N)c2cccc([N+](=O)[O-])c2)cc1 | -1 | 0 | 5 | 0 | 2 | 0 | ·
N#Cc1cn(-c2ccccc2)nc1-c1ccco1 | -2 | 0 | 13* | -2 | 1 | -1 | -3
O=C(N/N=C/c1sc(=O)[nH]c1-[n+]1ccccc1)c1ccccc1[O-] | 1 | -1 | 1 | 1 | 7 | -1 | ·
CCOc1ccccc1Nc1nc(N)nc(CSc2nncn2C)n1 | 0 | 0 | 11* | 1 | -3 | 0 | -6
O=c1c(O)c(-c2ccc(O)c(O)c2)oc2cc(O)cc(O)c12 | 1 | · | 21* | 1 | 5 | · | 7.2*
Cc1cccc2cc3c(N)c(C(=O)Nc4ccc(N5CCOCC5)cc4)sc3nc12 | 14 | 1 | -13 | 11 | 0 | 3 | ·
CCCCc1ccc(NC(=O)CN(C)CC(=O)Nc2ccccc2Cl)cc1 | -2 | · | -4 | 1 | 0 | · | ·
CC(=O)Nc1ccc(S(=O)(=O)N(C)CC(=O)N/N=C/c2cccc(O)c2)cc1 | 1 | 1 | 15* | -1 | -1 | 3 | -3
Cc1coc2c(C)c3oc(=O)c(CCC(=O)NCCCN4CCCC4=O)c(C)c3cc12 | 0 | · | 12* | -1 | 2 | · | -4
COC(=O)c1cn(CC(=O)Nc2ccccc2C)c2ccccc12 | 2 | · | 1 | 0 | 0 | · | ·
SMILES | OXTR agonist | TRPML3 ag | OXTR potentiator | V1aR counter | CRFR2-BP ag | zfTRPN1 agonist | OXTR pot confirm | others
CC(=O)NNC(=S)NC(=O)C(c1ccccc1)c1ccccc1 | 2 | 0 | -5 | 1 | 19 | -3 | ·
O=C(COc1ccccc1[N+](=O)[O-])N/N=C/c1ccc(O)c([N+](=O)[O-])c1 | 3 | 0 | -14 | 67* | -3 | 0 | · | V1aR agonist cf=0;OXTR counter=-1
CC(=O)c1c(C)[nH]c(C(=O)Nc2cccc(C(F)(F)F)c2)c1C | 16 | · | -30 | 12 | 2 | · | ·
Cc1ccc(S(=O)(=O)N2CC3(O)CN(C(=O)OC(C)C)N(C(=O)OC(C)C)CC3(OC(=O)NCc3ccccc3F)C2)cc1 (configuration not stated) | · | · | · | · | 0 | · | ·
O=C(CNCc1ccc(Cl)cc1)Nc1ccc(C(=O)N2CCCCC2)cc1 | 5 | · | -2 | 5 | 4 | · | ·
CCn1c(=O)c(CCC(=O)NCC2CCCO2)c(C)c2c(C)nn(-c3ccccc3)c21 (configuration not stated) | -2 | · | -9 | 0 | -2 | · | ·
CC(=O)Nc1ccc(NS(=O)(=O)c2ccccc2)cc1 | 0 | 1 | -6 | 0 | 0 | 1 | ·
CC(C)Cn1c(-c2ccc(Br)cc2)c[nH]c1=S | 8 | -1 | -24 | 35* | -2 | -4 | · | V1aR agonist cf=0;OXTR counter=-1
CC[C@]12C(=O)N(C)C[C@H]([C@@H]3C(=O)N(C)C(=O)[C@@H]31)N2C(=O)c1ccccc1 | · | · | · | · | 0 | · | ·
CC(=O)N1CCN(C(=O)C(Cc2c[nH]c3ccccc23)NC(=O)c2ccccc2Cl)CC1 (configuration not stated) | 2 | · | 15* | 0 | -1 | · | -6
CCN(C(=S)NC(=O)CCc1ccccc1)c1ccccc1 | 0 | 1 | 12* | 1 | -1 | 2 | -3

Bioassay records (PubChem)
